Bioassay records from PubChem.
An excerpt weighted towards active compounds, which were near 4% of everything screened.
ABHD5-PLIN5 inh: inhibitors of human ABHD5-perilipin-5 interaction; Split G. princeps luciferase complementation, luminescence, 4 h; 360,000 tested, 0.78% active; inhibition, % at 4 µM;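 active = inhibition above the mean inhibition across every tested compound plus 3 SD, cut at about 22% in these data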;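 note: 0% = DMSO only wells and the 100% control is not disclosed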
CHOP UPR activ: activators of apoptotic arm of unfolded protein response (CHOP). CHO-CHOP luciferase reporter, UPR activation, luminescence; percent of tunicamycin response over DMSO baseline. activation, % at 10 µM. 330,000 tested, 0.34% active. AID 449763;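 active = at 10 µM dose, activation of 40% or more, normalized to positive control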;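 note: 100% = tunicamycin at 10 µg/mL and 0% = DMSO alone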
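Assay system: CHO-CHOP cells, stable luciferase reporter of PERK-eIF2a-CHOP signalling / Buffer or medium: F12 plus 10% serum / Compound dosing: one dose, 10 µM in 0.5% DMSO / Times: 6 h compound treatment, 37 °C / Technique: luciferase luminescence / Read-out: % reporter activation, DMSO baseline versus tunicamycin full activation / Benchmarks: tunicamycin and DMSO controls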
Exocytosis inh: blocks lytic granule exocytosis; TALL-104 LAMP-1 surface exposure, flow cytometry; cells stimulated with thapsigargin and PMA; inhibition, % at 10 µM; 360,000 tested, 0.66% active;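 active = inhibition above about 55%, limit read from the data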
Mdm2-MdmX inh: inhibitors of human Mdm2/MdmX interaction | SaOS-2 split-luciferase Mdm2/MdmX complementation, luminescence | 330,000 tested, 3% active | AID 485346 | inhibition, % at 8 µM;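 active = inhibition of at least 50% at 8 µM in the primary screen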
Target sequence (O15151 whole entry, looked up): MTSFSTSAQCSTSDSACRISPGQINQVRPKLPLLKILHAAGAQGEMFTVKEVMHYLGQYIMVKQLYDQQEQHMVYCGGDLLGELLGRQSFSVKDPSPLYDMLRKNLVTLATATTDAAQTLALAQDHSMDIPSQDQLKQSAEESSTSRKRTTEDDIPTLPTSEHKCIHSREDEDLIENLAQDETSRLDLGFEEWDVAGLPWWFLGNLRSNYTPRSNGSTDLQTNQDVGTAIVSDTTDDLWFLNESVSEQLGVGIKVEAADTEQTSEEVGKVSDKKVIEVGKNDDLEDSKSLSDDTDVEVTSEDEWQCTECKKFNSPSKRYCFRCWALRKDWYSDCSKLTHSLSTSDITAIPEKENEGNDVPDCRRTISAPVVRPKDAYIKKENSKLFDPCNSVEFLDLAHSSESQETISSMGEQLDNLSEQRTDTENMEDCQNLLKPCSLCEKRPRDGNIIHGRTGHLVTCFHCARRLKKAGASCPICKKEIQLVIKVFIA
Target sequence (Q00987 whole entry, looked up): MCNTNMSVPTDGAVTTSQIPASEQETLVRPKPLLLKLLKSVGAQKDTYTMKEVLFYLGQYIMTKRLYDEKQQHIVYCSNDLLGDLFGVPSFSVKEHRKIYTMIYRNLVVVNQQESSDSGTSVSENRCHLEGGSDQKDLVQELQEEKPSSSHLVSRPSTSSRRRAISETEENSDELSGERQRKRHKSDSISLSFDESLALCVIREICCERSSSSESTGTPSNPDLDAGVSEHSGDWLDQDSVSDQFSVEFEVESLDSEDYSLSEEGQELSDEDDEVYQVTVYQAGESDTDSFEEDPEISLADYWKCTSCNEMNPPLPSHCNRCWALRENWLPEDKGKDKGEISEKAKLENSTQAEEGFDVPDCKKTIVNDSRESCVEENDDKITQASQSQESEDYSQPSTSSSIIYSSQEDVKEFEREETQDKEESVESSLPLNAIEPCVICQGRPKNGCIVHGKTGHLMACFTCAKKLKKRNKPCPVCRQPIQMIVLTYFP
UPR XBP1 act: activators of adaptive arm of unfolded protein response (XBP1); CHO-XBP1 luciferase reporter, IRE1-XBP1 UPR activation, luminescence; percent of tunicamycin response, DMSO as zero; activation, % at 20 µM; 330,000 tested, 0.33% active;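 active = versus positive control, 20 µM dose yields 30% or more activation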;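 note: 100% = tunicamycin at 10 µg/mL and 0% = DMSO only wells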
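incubation = overnight seeding at 37 °C, 6 h compound treatment at 37 °C | assay system = CHO-XBP1 cells stably carrying IRE1-XBP1-driven luciferase reporter | input = 1000 cells per well | detection = luciferase luminescence | dosing = single point, 20 µM final compound, 1% DMSO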
Mdm2 MdmX conf: confirmation of human Mdm2/MdmX interaction inhibitors. inhibition, % at 8 µM. Mdm2-MdmX binding, luminescent assay. 10,000 tested, 55% active. shares compounds with Mdm2-MdmX inh; in the data active = inhibition above about 40%
FLuc counter: counter-screen for Mdm2/MdmX inhibitors: full-length luciferase | shares compounds with Mdm2-MdmX inh | 6,200 tested, 77% active | SaOS-2 full-length luciferase counterscreen, luminescence | inhibition, % at 8 µM;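 active = mean inhibition at 8 µM reaching about 37%, which flags the compound as non-specific, limit read from the data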;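 note: p53-null SaOS-2 cells with luciferase driven by a doxycycline-inducible promoter; compound on cells about two nights before reading with doxycycline added after day one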
Active calls of the source: *; nt = no result shown.

SMILES | ABHD5-PLIN5 inh | CHOP UPR activ | Exocytosis inh | Mdm2-MdmX inh | UPR XBP1 act | Mdm2 MdmX conf | FLuc counter
CCN1CCN(/C=N/c2nc3c(s2)CCCC3)CC1 | -8 | -10 | -2 | 57* | -9 | 73* | 91*
Oc1ccc(Cn2ccnc2)c2cccnc12 | -9 | -2 | -1 | 4 | -1 | nt | nt
CCCCC(=O)NC(c1ccc(Cl)cc1Cl)c1ccc2cccnc2c1O (stereo not given) | 6 | 0 | 8 | 77* | -1 | 87* | 51*
N#C/C(=C/c1ccc(-c2ccc([N+](=O)[O-])cc2)o1)C(=O)Nc1nc(-c2cccs2)cs1 | -5 | nt | -2 | nt | nt | nt | nt
O=C(Nc1cc(Cl)ccc1-n1cncn1)c1ccco1 | 3 | -1 | -2 | 30 | -3 | nt | nt
CC(=O)c1c(C)[nH]c(C(=O)CSc2nnc(-c3ccccc3)n2Cc2ccc3c(c2)OCO3)c1C | 6 | 0 | -4 | 77* | -5 | 30 | nt
CC(C)(C)NC(=O)CN(c1cccc([N+](=O)[O-])c1)S(=O)(=O)c1ccccc1 | 0 | -1 | 1 | 22 | 1 | nt | nt
CCn1cc(Cl)c(C(=O)N2N=C(c3ccc4ccccc4c3)CC2c2ccccc2O)n1 (stereo not given) | 1 | 4 | 18 | 69* | 9 | 40* | 57*
Cc1ccc(C2Oc3ccccc3C3=C2C(c2cccs2)n2ncnc2N3)cc1 (stereo not given) | 0 | 3 | 2 | 58* | 4 | 70* | 37*
Cc1ccc2nc(NNC(=O)c3ccc(S(=O)(=O)N4CCc5ccccc5C4)cc3)sc2c1 | 34* | 0 | 3 | 74* | -3 | 88* | 63*
O=[N+]([O-])c1ccccc1C1Nc2cccc3cccc(c23)N1 | 13 | 4 | 9 | 93* | 1 | 42* | 27
Cn1cc([N+](=O)[O-])c(C(=O)Nc2ccc(Br)cn2)n1 | -1 | 1 | 0 | 56* | -3 | 44* | 90*
CC(=O)N(c1ccc2oc(=O)sc2c1)S(=O)(=O)c1cccs1 | 9 | 0 | -1 | -3 | 4 | nt | nt
COc1cc(/C=N/NC(=O)c2cncc(Br)c2)cc([N+](=O)[O-])c1O | -3 | -1 | -7 | 56* | -2 | 50* | 48*
C=CC(=O)Nc1ccc(CN2C(=O)N(c3c(Cl)c(OC)cc(OC)c3Cl)Cc3cnc(NCCCCN(CC)CC)nc32)cc1 | 13 | 0 | 45 | 71* | 2 | 45* | 55*
Cc1sc2ncnc(SC(C)C(=O)N3c4ccccc4Sc4ccccc43)c2c1C (stereo not given) | -12 | 2 | 26 | 55* | -4 | 25 | nt
FC(F)(F)c1cccc(-c2nc3nc(Cl)c(Cl)nc3[nH]2)c1 | -1 | 12 | -26 | 80* | -5 | 75* | 69*
CCC1=NN(C(=O)C(=O)Nc2ccc(OC)cc2)C(O)(C(F)(F)F)C1 (stereo not given) | 3 | -2 | -2 | 20 | 1 | nt | nt
C=Cn1ccnc1P(=S)(c1ccc2c(c1)c1ccccc1n2CC)c1nccn1C=C | -4 | 0 | 7 | 67* | -4 | 63* | 56*
Cc1cc2cc(CNC(=S)NCc3ccccc3)ccc2n1C | 8 | -1 | 4 | 9 | 0 | nt | nt
COc1cc(OCc2ccccc2)c(C(=O)/C=C/c2ccc3c(c2)OCO3)c(OC)c1OC | 17 | 1 | 11 | 70* | 1 | 37 | nt
CN(C)CC1CCCCC1C1(O)c2ccccc2CSc2sccc21 (stereo not given) | 15 | -2 | 3 | 61* | 1 | 55* | 54*
Cc1ccc(SC[C@H](CC(C)C)N2CCN(CCc3ccccc3)CCC2=O)cc1 | 4 | 2 | -2 | 7 | -1 | nt | nt
C=CCn1c(N)c(C(=O)Nc2cccc(C)c2)c2nc3ccccc3nc21 | -4 | 2 | 6 | 67* | 3 | 21 | nt
CCc1cc(=O)oc2c(CN3CCN(C)CC3)c(O)ccc12 | 8 | 0 | 6 | 20 | -1 | nt | nt
SMILES | ABHD5-PLIN5 inh | CHOP UPR activ | Exocytosis inh | Mdm2-MdmX inh | UPR XBP1 act | Mdm2 MdmX conf | FLuc counter
CNS(=O)(=O)c1cccc(C(=O)NNC(=O)CN(C)S(=O)(=O)c2ccc(Cl)cc2)c1 | 1 | 1 | -6 | 1 | -1 | nt | nt
COc1ccccc1NC(=O)C1CCCN(C(=O)NCc2ccccc2)C1 (stereo not given) | 3 | 0 | 29 | 9 | 1 | nt | nt
CCOC(=O)c1c(C)[nH]c(C(=O)OCC(=O)N2CCc3ccccc32)c1C | 0 | 0 | -1 | 70* | -2 | -10 | nt
COc1ccc(-c2cc(C(=O)Nc3cc(C)nn3-c3ccccc3)no2)cc1 | -4 | 4 | -1 | 5 | -2 | nt | nt
S=c1nc(C2COc3ccccc3O2)[nH][nH]1 (stereo not given) | -5 | 0 | -4 | -5 | -1 | nt | nt
COc1ccc(-c2csc3nc(-c4cccnc4)nc(Cl)c23)cc1OC | 3 | -1 | -1 | 81* | 4 | 31 | nt
COc1ccc(C2CC(c3ccc(Cl)cc3)=NN2c2ccc(S(N)(=O)=O)cc2)cc1 (stereo not given) | -2 | 4 | 8 | 87* | 6 | 15 | nt
O=C(CSc1ccc(-c2ccco2)nn1)NCCc1ccccc1 | -1 | -1 | -3 | -5 | -2 | nt | nt
NC(N)=N/N=C/c1ccc(OCc2ccccc2)cc1 | 4 | 5 | 5 | 55* | 3 | 23 | nt
O=C(N/N=C/c1ccc(Sc2nc3ccccc3s2)c([N+](=O)[O-])c1)c1ccccn1 | 0 | -3 | 1 | 74* | -6 | 52* | 55*
CCOC(=O)C1=C(C)N=C2c3ccccc3C(=O)C2C1c1ccccc1 (stereo not given) | -3 | 5 | 3 | 18 | -3 | nt | nt
OCc1ccnc2c(O)cccc12 | 4 | 0 | -1 | 21 | 0 | nt | nt
O=c1ccc(OCCOc2ccccc2)nn1-c1ccccc1 | 7 | 2 | -4 | -37 | 0 | nt | nt
Cc1c([N+](=O)[O-])cc(N2C(=O)C=CC2=O)cc1[N+](=O)[O-] | 0 | nt | 6 | nt | nt | nt | nt
N/C(=N\OC(=O)c1ccc(Cl)c([N+](=O)[O-])c1)c1ccccc1 | 5 | 15 | 6 | 65* | -2 | 29 | nt
CCOc1ccc(-n2nnnc2SCC(=O)c2ccccc2)cc1 | -1 | 0 | -6 | 68* | 2 | 15 | nt
O=C(Nc1nc(-c2cccc3ccccc23)cs1)c1ccc2c(c1)S(=O)(=O)c1ccccc1C2=O | -2 | 34 | 0 | 95* | 25 | 18 | nt
